LEDGF integ inh – blockers of LEDGF/p75-dependent integrase strand transfer – biochemical, TR-FRET, high throughput, primary screen | HIV-1 integrase (with human LEDGF/p75) | 0.64% of 370,000 active | inhibition, % at 3.7 µM | TR-FRET IN-LEDGF/p75 DNA integration, Eu/Cy5;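 active = inhibition above the screen-wide mean plus 3 SD, cut at about 13% in these data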;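 note: signal is the Cy5 over europium emission ratio at 671 and 618 nm; 0% = plate median of compound wells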
NSD2 inh – NSD2 histone methyltransferase inhibitors, primary screen, biochemical, AlphaScreen, single concentration, set 2 | 0.54% of 310,000 active | NSD2 peptide methylation, 120 min | inhibition, % at 12.5 µM; in the data active = inhibition above about 50%
CASP6 VEID inh – human caspase-6 inhibitors, primary screen, biochemical, VEID-R110 fluorescence, single point, set 2; AID 686996, 2013; purified caspase-6, Z-VEID-R110 cleavage fluorescence; inhibition, % at 12.5 µM; P55212; 0.53% of 350,000 active;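 active = mean inhibition across replicates at least about 35%, with every replicate also reaching that limit, limit read from the data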;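 note: 0% = median of neutral control wells and 100% = no fluorescence left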
Target sequence (P55212 24-179 limits assumed): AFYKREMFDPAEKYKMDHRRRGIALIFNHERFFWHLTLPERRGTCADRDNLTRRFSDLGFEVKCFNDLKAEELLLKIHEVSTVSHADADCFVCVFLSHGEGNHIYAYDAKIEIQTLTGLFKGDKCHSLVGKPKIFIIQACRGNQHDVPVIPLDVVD
Target sequence (P55212 194-293 limits assumed): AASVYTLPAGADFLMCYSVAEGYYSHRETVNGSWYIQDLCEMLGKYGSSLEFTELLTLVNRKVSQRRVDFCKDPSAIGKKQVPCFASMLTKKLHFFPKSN
UHRF1 MBD2 ctr – UHRF1 methylated DNA binding inhibitors, primary screen, counter-screen for MBD2 inhibitor project, biochemical, TR-FRET, human UHRF1, single concentration; E3 ubiquitin-protein ligase UHRF1 (Homo sapiens), Q96T88; UHRF1 binding to methylated oligo; inhibition, % at 4.4 µM; 0.75% of 370,000 active; AID 687016, 2013; in the data active = inhibition above about 21%;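 note: UHRF1 SRA domain binding a hemimethylated CpG hairpin DNA probe; 0% = median of test compound wells and 100% = reference inhibitor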
TDP2 inh – human TDP2 enzyme inhibitors, primary screen, biochemical, epi absorbance, recombinant enzyme; Tyrosyl-DNA phosphodiesterase 2 (Homo sapiens), O95551; T5PNP hydrolysis, p-nitrophenol absorbance 415 nm; inhibition, % at 12.8 µM; 0.34% of 370,000 active; AID 720702, 2013;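 active = inhibition above the mean of all tested compounds plus 3 SD, set per campaign, cut at about 25% in these data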;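 note: 0% = DMSO with enzyme and 100% = buffer with substrate but no TDP2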
Target sequence (O95551 whole entry, looked up): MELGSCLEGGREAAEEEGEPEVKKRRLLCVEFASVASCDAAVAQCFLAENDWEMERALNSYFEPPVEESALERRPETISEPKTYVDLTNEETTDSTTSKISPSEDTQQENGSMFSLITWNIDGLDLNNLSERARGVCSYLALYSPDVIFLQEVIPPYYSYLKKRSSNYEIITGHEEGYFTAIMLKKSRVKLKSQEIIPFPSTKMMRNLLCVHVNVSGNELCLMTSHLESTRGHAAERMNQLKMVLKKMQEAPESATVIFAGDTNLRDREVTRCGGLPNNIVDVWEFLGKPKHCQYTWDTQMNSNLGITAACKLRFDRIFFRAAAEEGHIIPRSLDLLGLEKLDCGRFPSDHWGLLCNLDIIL
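Evaluation: % inhibition relative to enzyme-containing and enzyme-free wells. Material: recombinant human TDP2. Benchmarks: enzyme-free and DMSO wells. Timing: enzyme reaction with compound for 2 h at 37 °C. Compound dosing: 12.8 µM only. Measured by: p-Nitrophenol epi absorbance. Reagent: T5PNP substrate at 5 mM, a TopII-DNA adduct mimic. Replication: single well per compound.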
MBD2 inh – inhibitors of MBD2 binding to methylated DNA, primary screen, biochemical, TR-FRET, DNA-binding domain, human; MBD2 binding to methylated oligonucleotide; Methyl-CpG-binding domain protein 2 (Homo sapiens), Q9UBB5; inhibition, % at 4.4 µM; 0.31% of 370,000 active; in the data active = inhibition above about 13%
The depositor's hits bear a star; · = not tested or not shown. An excerpt weighted towards active compounds, which were near 1.8% of everything screened.

SMILES	LEDGF integ inh	NSD2 inh	CASP6 VEID inh	UHRF1 MBD2 ctr	TDP2 inh	MBD2 inh
Cc1c(C(=O)Nc2ccc(F)c(F)c2)oc2ccc(S(=O)(=O)N3CCCCC3)cc12	-3.4	-2.1	0.3	23.3*	-10.0	4.2
CN(C)CC(=O)N1[C@H](CO)[C@@H](c2ccccc2)C12CN(C(=O)C1CCCC1)C2	·	·	0.5	·	·	·
CCNC(=S)Nc1ccc(C)c(Cl)c1	0.1	-2.1	-0.9	25.1*	1.1	1.1
O=C(O)c1ccc(-c2ccc(/C=C3\NC(=O)N(Cc4ccc(Cl)cc4)C3=O)o2)cc1Cl	29.1*	128.9*	64.6*	77.2*	3.3	22.3*
CN(CC(=O)Nc1ccc(F)c(F)c1F)C(=O)CCc1nc2sc3c(c2c(=O)[nH]1)CCCC3	1.6	1.0	42.3*	9.3	-4.9	-3.0
CCC(=O)Nc1ccc2c(c1)C(=O)N(C)[C@@H]1CC[C@@H](CC(=O)NCc3ccccc3)O[C@H]1CO2	·	·	0.4	·	·	·
CCCCNC(=O)Nc1cc(C)on1	-1.3	-0.7	·	-0.4	2.3	0.7
CC(C)NC(=O)Nc1ccc2c(c1)CC(=O)N([C@H](C)CO)C[C@@H](C)[C@H](CN(C)Cc1ccccc1)O2	·	·	0.1	·	·	·
O=C1SC(SCc2ccccc2)=N/C1=C\c1ccc(C(=O)O)cc1	3.2	7.7	0.1	6.7	3.6	4.5
C[C@H](CO)N1C[C@H](C)[C@@H](CN(C)Cc2ccc(Cl)c(Cl)c2)Oc2ccc(N(C)C)cc2CC1=O	·	·	-1.5	·	·	·
O=C(c1ccncc1)N1CCCCN2[C@H](C1)[C@H](c1ccc(C#Cc3ccccn3)cc1)[C@@H]2CO	·	·	36.6*	·	·	·
COCC#Cc1ccc([C@@H]2[C@H]3CN(C(=O)C4CCC4)CC(=O)N3[C@H]2CO)cc1	·	·	-1.0	·	·	·
COCCN(C(=O)COC(=O)/C=C/c1ccco1)c1c(N)n(Cc2ccccc2)c(=O)[nH]c1=O	1.0	3.4	43.2*	2.5	-20.6	-0.4
Cc1ccc(-c2nc3ccc(Cl)cn3c2Cc2ccsc2)cc1	-2.5	·	37.3*	3.4	5.9	0.4
C=C1CC(c2ccc(-c3ccccc3)cc2)OC1=O (stereo not drawn)	·	·	-1.1	·	·	·
O=C(COC(=O)c1ccc(OC(F)F)cc1)Nc1ccc2c(c1)OCCO2	·	0.6	·	·	·	·
C=CCN1C(=O)/C(=C/c2ccc(OCC(=O)O)cc2)S/C1=N/c1nccs1	2.2	1.3	38.2*	-1.3	1.9	-6.2
C[C@H](CO)N1C[C@H](C)[C@@H](CN(C)C)Oc2ccc(NC(=O)c3ccncc3)cc2CC1=O	·	·	0.1	·	·	·
COCCCN1CCc2[nH]c(=S)[nH]c(=O)c2C1	3.5	-0.1	·	-1.0	10.9	1.4
O=C(O)CN1C(=O)/C(=C\c2ccccc2OCc2ccc(Cl)cc2Cl)SC1=S	-2.2	8.1	52.0*	-2.1	6.3	2.0
CCOC(=O)C1CCN(C(=O)C(C)Sc2ccc(Cl)cc2)CC1 (stereo not drawn)	6.7	-4.0	·	23.4*	8.9	8.6
O=C(Cc1ccc(S(=O)(=O)N2CCOCC2)s1)Nc1ccccc1Br	2.5	·	8.7	29.1*	0.3	-4.6
COc1ccc(NC(=O)N(C)C[C@@H]2Oc3ccc(NS(=O)(=O)c4ccc(Cl)cc4)cc3C(=O)N([C@H](C)CO)C[C@H]2C)cc1	·	·	0.8	·	·	·
CC(C)(C)c1csc(NC(=O)Cc2ccc(S(=O)(=O)N3CCOCC3)s2)n1	0.6	-2.5	-0.8	76.4*	-3.5	-2.5
CCOC(=O)N1CCC(N2C(=O)c3ccccc3C2Nc2ccc3c(C)cc(=O)oc3c2)CC1 (stereo not drawn)	-0.7	·	2.2	33.3*	-1.1	0.9
SMILES	LEDGF integ inh	NSD2 inh	CASP6 VEID inh	UHRF1 MBD2 ctr	TDP2 inh	MBD2 inh
O=C(c1ccncc1)N1CC2(C1)[C@@H](c1ccccc1)[C@@H](CO)N2C(=O)c1ccncc1	·	·	3.0	·	·	·
CCC[C@@H](CN1CCC[C@H]1CN1C(N)=NC[C@H]1CC(C)C)N1C[C@@H](Cc2ccccc2)N(CCc2ccc(Cl)c(Cl)c2)C1=N	-1.3	·	36.0*	15.4	-10.3	5.5
O=C(Nc1ccc(F)cc1)N1C[C@@H]2[C@H](c3ccccc31)[C@H](CO)N2Cc1cocn1	·	·	-1.3	·	·	·
CC(C)NC(=O)N(C)C[C@H]1Oc2ccc(NS(=O)(=O)c3cn(C)cn3)cc2C(=O)N([C@H](C)CO)C[C@H]1C	·	·	1.7	·	·	·
COc1cccc2c(=O)n(CC(=O)N3CCN(c4ccccc4)CC3)ccc12	9.1	·	-0.2	0.5	5.6	-3.5
Cc1nnc(NS(=O)(=O)c2ccc(N=Nc3ccc(N)nc3N)cc2)s1	-5.2	21.9	68.5*	-10.4	1.1	-17.8
C[C@H]1CCCCO[C@H](CN(C)C)[C@@H](C)CN([C@@H](C)CO)C(=O)c2cc(NC(=O)Nc3ccc(F)cc3)ccc2O1	·	·	-2.5	·	·	·
O=C(NCCN1C(=O)S/C(=C\c2ccc(Cl)cc2Cl)C1=O)C1=COCCO1	-1.6	1.8	38.6*	-1.4	-8.5	-2.0
O=C(C[C@@H]1C[C@H]2c3cc(NC(=O)CC4CC4)ccc3O[C@H]2[C@@H](CO)O1)NCc1ccncc1	·	·	-3.3	·	·	·
C=CCNC(=O)C(=O)NCC(c1ccc2c(c1)OCO2)N1CCOCC1 (stereo not drawn)	-0.2	0.1	-2.2	-1.9	-7.5	-6.2
CCN(CC(=O)NCc1ccc(F)cc1)C(=O)C(C)Oc1cccc(Cl)c1 (stereo not drawn)	-0.5	-1.3	-1.3	22.6*	0.5	9.6
CCCCc1c(C)nc2cc(-c3ccco3)[nH]n2c1=O	-0.4	3.7	0.0	4.0	-0.9	4.4
Cc1[nH]n(-c2ccccc2)c(=O)c1C(C[N+](=O)[O-])c1ccc(Br)cc1 (stereo not drawn)	-1.4	31.8	·	-5.2	21.8	-1.9
COc1cc(OC)c(NC(=S)NCc2ccccc2)cc1Cl	-3.4	1.5	-2.2	65.0*	-21.3	2.5
Cc1ccc(S(=O)(=O)Nc2cccc3c2O[C@@H](CN(C)C(=O)NC(C)C)[C@@H](C)CN([C@@H](C)CO)C3=O)cc1	·	·	-1.2	·	·	·
CC1=NN(c2ccccc2)C(=O)/C1=C\c1ccc(Oc2ccc([N+](=O)[O-])cc2[N+](=O)[O-])cc1	31.4*	·	-3.5	19.3	78.0*	15.2*
Cc1cc(C(=O)Nc2cccc3c2O[C@H](CN(C)S(C)(=O)=O)[C@@H](C)CN([C@H](C)CO)C3=O)n(C)n1	·	·	4.4	·	·	·
Cc1ccc(NC(=O)COC(=O)c2ccc([N+](=O)[O-])s2)c(C)c1	-0.8	0.3	0.8	-0.9	10.4	4.0
